Source: ChEMBL document CHEMBL1143856, “Iromycins from Streptomyces sp. and from synthesis: new inhibitors of the mitochondrial electron transport chain” (Bioorg Med Chem, 2008)
pIC50: −log10 of the molar value.

Assays:
[1] = target: Mitochondrial complex I; NADH oxidoreductase (Bos taurus, UniProt P25708+P52505); experiment: Inhibition of NADH-ubiquinone oxidoreductase assessed as NADH oxidase activity in bovine heart submitochondrial particles; assay type: protein-complex assay
In short: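 Bovine heart mitochondria isolated by differential centrifugation and sonicated to submitochondrial particles. Assay buffer was 75 mM air-saturated Na/K phosphate, pH 7.4, with 1 mM EDTA and 1 mM MgCl2, and 42–219 µg/mL protein, at 30 °C. Inhibitors were added in methanol (≤2% v/v) with 4 min preincubation. Reaction started with 0.16 mM NADH; A340 decrease followed over 4 min. Means of 2–4 independent experiments.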

L929 = experiment: Cytotoxicity against mouse L929 fibroblasts; assay type: cell-based
HepG2 = experiment: Cytotoxicity against human HepG2 cells; assay type: functional, cell-based
In short: (§1)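 Human gastric adenocarcinoma HM02, hepatocellular carcinoma HepG2 and breast adenocarcinoma MCF7 lines tested following NCI directives. Cytotoxicity expressed as IC50.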

Mus musculus = experiment: Toxicity in mouse at 100 mg/kg, ip; assay type: organism-based; set-up: dose 100 mg/kg, route intraperitoneal; settings: in vivo
MCF7 = experiment: Cytotoxicity against human MCF7 cells; assay type: functional, cell-based; in short: as §1
[2] = Cytotoxicity against human HM02 cells; assay type: functional, cell-based; in short: as §1

Mitochondrial complex I; NADH oxidoreductase, sequence (P25708 21-464 limits assumed, other chains not shown): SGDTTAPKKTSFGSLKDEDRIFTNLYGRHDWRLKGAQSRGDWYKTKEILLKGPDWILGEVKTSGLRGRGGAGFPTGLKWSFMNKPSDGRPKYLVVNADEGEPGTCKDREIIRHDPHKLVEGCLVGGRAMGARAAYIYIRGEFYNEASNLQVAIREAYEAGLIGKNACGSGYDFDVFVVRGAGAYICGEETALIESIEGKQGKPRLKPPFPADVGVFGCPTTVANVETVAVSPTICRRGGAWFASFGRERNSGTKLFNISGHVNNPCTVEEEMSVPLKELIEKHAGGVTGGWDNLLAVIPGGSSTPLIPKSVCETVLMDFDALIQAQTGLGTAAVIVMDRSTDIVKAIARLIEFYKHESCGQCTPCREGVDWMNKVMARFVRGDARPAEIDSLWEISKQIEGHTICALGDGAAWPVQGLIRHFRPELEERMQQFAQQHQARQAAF

Compound | pIC50 [1] | other results
CCCc1c(C/C=C(\C)C/C=C/C(C)C)[nH]c(=O)c(C)c1OC(C)=O [IROMYCIN AA] | < 4.63 | –
CCCc1c(CCC(C)CCCC(C)C)[nH]c(=O)c(C)c1O (centres undefined) [IROMYCIN AH] | 5.66 | –
CCCc1c(C/C=C(\C)C/C=C/C(C)C)[nH]c(=O)c(C)c1OC [IROMYCIN AM] | 5.55 | –
CCCc1c(C/C=C(\C)C/C=C/C(C)C)oc(=O)c(C)c1O [IROMYCIN AO] | < 4.58 | –
CCCc1c(C/C=C(\C)C/C=C/C(C)C)[nH]c(=O)c(C)c1O [IROMYCIN A] | 6.34 | pIC50 (L929): 4.18; pIC50 (HepG2): < 4.52; Activity (Mus musculus): Non-toxic; pIC50 (MCF7): < 4.52; pIC50 [2]: < 4.52
CCCc1c(C/C=C(\C)C/C=C/C(C)(C)O)[nH]c(=O)c(C)c1OC(C)=O [IROMYCIN BA] | < 4.65 | –
CCCc1c(C/C=C(\C)C/C=C/C(C)(C)O)[nH]c(=O)c(C)c1OC [IROMYCIN BM] | < 4.61 | –
CCCc1c(C/C=C(\C)C/C=C/C(C)(C)O)[nH]c(=O)c(C)c1O [IROMYCIN B] | 4.75 | pIC50 (L929): 4.18; pIC50 (HepG2): < 4.52; pIC50 (MCF7): < 4.52; pIC50 [2]: < 4.52
CC/C=C/C/C(C)=C/Cc1[nH]c(=O)c(C)c(O)c1CCC [IROMYCIN C] | 5.45 | –
CCCc1c(C/C=C(\C)C/C=C/C(C)O)[nH]c(=O)c(C)c1O (centres undefined) [IROMYCIN D] | < 4.58 | –
CCCC1(O)C(C/C=C(\C)C/C=C/C(C)C)=NC(=O)C(C)=C1O (centres undefined) [IROMYCIN E] | < 4.60 | –
CCCC1=C(C/C=C(\C)C/C=C/C(C)C)N=C(O)C(C)(O)C1=O (centres undefined) [IROMYCIN F] | < 4.60 | –
CCCCC/C(C)=C/Cc1oc(=O)c(C)c(O)c1CCC [IROMYCIN MO] | 5.07 | –
CCCCC/C(C)=C/Cc1[nH]c(=O)c(C)c(O)c1CCC [IROMYCIN M] | 6.00 | pIC50 (L929): 4.18
CCCc1c(C/C=C(\C)C/C=C/C(C)(C)C)oc(=O)c(C)c1O [IROMYCIN SO] | 4.82 | –
CCCc1c(C/C=C(\C)C/C=C/C(C)(C)C)[nH]c(=O)c(C)c1O [IROMYCIN S] | 6.74 | pIC50 (L929): 5.00
C/C=C(\C)[C@H](O)[C@H](C)/C=C(C)/C=C/C/C(C)=C/Cc1nc(OC)c(OC)c(O)c1C [PIERICIDIN A] | 8.30 | pIC50 (L929): 9.37
